Values joined by “and” are separate entries in the source; they are usually repeats but may differ in a detail not shown here. Identical values can stand only once.
Biological target: Metabotropic glutamate receptor 4 (Rattus norvegicus) (UniProt P31423)
Test: mGlu4 PAM potency and efficacy – thallium flux, HEK/GIRK cells, rat, SAR follow-up (AID 623875)
Conditions: HEK/GIRK rat mGlu4, thallium flux fluorescence;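 active = compound whose average potency across repeat runs for boosting rat mGlu4 signalling is below 30 µM; inactive = the rest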
Summary of the method: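 System: rat mGlu4 in HEK/GIRK/M4 cells; Dosing: 10-point concentration-response series, threefold dilution steps; Incubation: 1 h dye load, ~2.5 min compound pre-agonist; Technique: thallium flux through GIRK channels, FluoZin-2 AM fluorescence; Measure: baseline-normalized fluorescence slope 5–15 s post-addition, four-parameter logistic EC50.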

Metabotropic glutamate receptor 4 (Rattus norvegicus), sequence (P31423 whole entry, looked up): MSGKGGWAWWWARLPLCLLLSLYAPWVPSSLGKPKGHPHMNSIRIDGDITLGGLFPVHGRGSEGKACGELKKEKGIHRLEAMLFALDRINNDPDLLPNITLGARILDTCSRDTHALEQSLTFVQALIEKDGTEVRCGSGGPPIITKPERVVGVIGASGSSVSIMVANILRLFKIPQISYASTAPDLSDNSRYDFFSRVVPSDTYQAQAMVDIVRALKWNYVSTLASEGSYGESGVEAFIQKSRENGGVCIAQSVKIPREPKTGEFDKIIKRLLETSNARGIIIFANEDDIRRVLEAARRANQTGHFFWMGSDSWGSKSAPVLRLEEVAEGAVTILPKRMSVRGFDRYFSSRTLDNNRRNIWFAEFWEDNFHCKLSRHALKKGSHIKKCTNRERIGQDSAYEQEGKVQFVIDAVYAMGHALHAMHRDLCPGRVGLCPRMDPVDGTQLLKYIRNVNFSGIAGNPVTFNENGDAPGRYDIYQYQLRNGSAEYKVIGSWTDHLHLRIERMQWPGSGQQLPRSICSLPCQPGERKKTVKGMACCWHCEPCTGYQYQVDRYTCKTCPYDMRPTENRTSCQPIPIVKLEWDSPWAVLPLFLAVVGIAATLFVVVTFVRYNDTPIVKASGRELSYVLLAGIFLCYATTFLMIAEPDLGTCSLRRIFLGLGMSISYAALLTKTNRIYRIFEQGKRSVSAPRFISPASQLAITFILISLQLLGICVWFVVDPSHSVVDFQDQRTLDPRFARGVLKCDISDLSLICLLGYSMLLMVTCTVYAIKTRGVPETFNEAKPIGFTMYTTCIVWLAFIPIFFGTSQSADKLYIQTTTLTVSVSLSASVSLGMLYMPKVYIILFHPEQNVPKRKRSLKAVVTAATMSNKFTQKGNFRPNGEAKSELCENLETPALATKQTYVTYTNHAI

EC50, active:
Clc1cccc(Nc2noc3cccnc23)c1 70 nM and 80 nM
O=C(Nc1ccc2c(c1)C(=O)NC2=O)c1ccccn1 2120 nM
COc1cc(Nc2noc3cccnc23)ccc1Cl 1190 nM
Fc1cccc(Nc2noc3cccnc23)c1 530 nM
Clc1cccc(Nc2ncnc3cccnc23)c1 2580 nM
COc1cc2nc(-c3ccccn3)[nH]c2cc1Cl 6330 nM
Clc1ccc2nc(-c3ccccn3)[nH]c2c1 1020 nM
FC(F)Oc1cccc(Nc2noc3cccnc23)c1 110 nM and 130 nM
CC(C)N(C(=O)c1ccccn1)c1cccc(Cl)c1 10300 nM
O=C(Nc1cccc(Cl)c1)c1ccccn1 330 nM
O=C(Nc1ccc2cn[nH]c2c1)c1ccccn1 980 nM

Source: PubChem BioAssay AID623875 (Vanderbilt Specialized Chemistry Center, 2012)
